Laboratory results published in ChEMBL document CHEMBL1151940, “Chemical and biological investigation of cyclopropyl containing diaryl-pyrazole-3-carboxamides as novel and potent cannabinoid type 1 receptor antagonists” (J Med Chem, 2009).
Each block holds one compound with its values, some of them ahead of it.

Assays:
Cannabinoid receptor 1 = Cannabinoid receptor 1 (Rattus norvegicus, UniProt P20272); assay: Displacement of [3H]SR141716A from CB1 receptor in rat cerebellum by scintillation spectrometry; assay type: tissue-based
Mus musculus [1] = assay: Inhibition of WIN-55212-2-induced hypothermia in po dosed CD1 mouse assessed as rectal temperature administered 15 mins prior to WIN-55212 challenge measured after 45 mins post-induction; assay type: functional
Outline: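 Mice were pretreated, then 15 min later given WIN 55,212-2 (3 mg/kg ip) or vehicle; rectal temperature was read 45 min after that. n=8/group. Analysis was one-way ANOVA with Tukey post hoc test. ED50 values were derived for attenuation of hypothermia.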

Mus musculus [2] = assay: Appetite suppressant activity in fasted CD1 mouse assessed as decrease in palatable chow intake at 10 mg/kg, po administered 1 hr before food consumption measured after 1 hr relative to control; assay type: functional; set-up: scale not given: the % may be the effect or the level left
Outline: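 CD1 mice (>25 g) were housed singly for ≥3 days, then fasted 16 h. Compound or vehicle (5% Tween 80) was given orally in the home cage. After 1 h, pre-weighed palatable chow was offered and reweighed 1 h later. Intake was expressed as % difference from control mean (n=8-10/group).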

Mus musculus [3] = assay: Antiobesity activity in po dosed TBU8 high fat diet-induced obese C57/BL6 mouse assessed as decrease in body weight administered once daily for 14 days; assay type: functional, organism-based; details: C57Bl/6
Outline: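 TBU8 high-fat diet fed mice brought to about 60% excess body weight over lean controls (usually 6-8 weeks), isolated and grouped (n=8) balanced by body weight; 3-day habituation with daily tap water, then oral dosing once daily for 14 days against vehicle-treated fat controls; body weight taken at day 14; differences versus fat and lean controls tested.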

Mus musculus [4] = assay: Antiobesity activity in TBU8 high fat diet-induced obese C57/BL6 mouse assessed as decrease in body weight at 3 mg/kg, po administered once daily for 14 days relative to fat control; assay type: functional, C57Bl/6; set-up: scale not given: the % may be the effect or the level left
Mus musculus [5] = assay: Antiobesity activity in TBU8 high fat diet-induced obese C57/BL6 mouse assessed as decrease in body weight at 10 mg/kg, po administered once daily for 14 days relative to fat control; assay type: functional, C57Bl/6; set-up: scale not given: the % may be the effect or the level left
Mus musculus [6] = assay: Antiobesity activity in TBU8 high fat diet-induced obese C57/BL6 mouse assessed as decrease in body weight at 30 mg/kg, po administered once daily for 14 days relative to fat control; assay type: functional, C57Bl/6; set-up: scale not given: the % may be the effect or the level left
Mus musculus [7] = assay: Antiobesity activity in TBU8 high fat diet-induced obese C57/BL6 mouse assessed as decrease in obese-induced elevated serum cholesterol level at 30 mg/kg, po administered once daily for 14 days relative to fat control; assay type: functional, C57Bl/6; set-up: scale not given: the % may be the effect or the level left
Mus musculus [8] = assay: Antiobesity activity in TBU8 high fat diet-induced obese C57/BL6 mouse assessed as body weight at 10 mg/kg, po administered once daily for 14 days (Rvb=41.90 g); assay type: functional, C57Bl/6
Mus musculus [9] = assay: Antiobesity activity in TBU8 high fat diet-induced obese C57/BL6 mouse assessed as serum glucose level at 10 mg/kg, po administered once daily for 14 days (reference value: 9.52+/-0.38 […]); assay type: functional, C57Bl/6
Mus musculus [10] = assay: Antiobesity activity in TBU8 high fat diet-induced obese C57/BL6 mouse assessed as serum cholesterol level at 10 mg/kg, po administered once daily for 14 days (reference value: 5.35+/-0.12 […]); assay type: functional, C57Bl/6
Mus musculus [11] = assay: Antiobesity activity in TBU8 high fat diet-induced obese C57/BL6 mouse assessed as serum triglyceride level at 10 mg/kg, po administered once daily for 14 days (reference value: 1.42+/-0.04 […]); assay type: functional, C57Bl/6
Mus musculus [12] = assay: Antiobesity activity in TBU8 high fat diet-induced obese C57/BL6 mouse assessed as serum HDL-cholesterol level at 10 mg/kg, po administered once daily for 14 days (Rvb=4.42+/-0.08 […]); assay type: functional, C57Bl/6
Mus musculus [13] = assay: Antiobesity activity in TBU8 high fat diet-induced obese C57/BL6 mouse assessed as serum LDL-cholesterol level at 10 mg/kg, po administered once daily for 14 days (Rvb=0.84+/-0.03 […]); assay type: functional, C57Bl/6
Mus musculus [14] = assay: Antiobesity activity in TBU8 high fat diet-induced obese C57/BL6 mouse assessed as body weight at 30 mg/kg, po administered once daily for 14 days (Rvb=41.90 g); assay type: functional, C57Bl/6
Mus musculus [15] = assay: Antiobesity activity in TBU8 high fat diet-induced obese C57/BL6 mouse assessed as serum glucose level at 30 mg/kg, po administered once daily for 14 days (reference value: 9.52+/-0.38 […]); assay type: functional, C57Bl/6
Mus musculus [16] = assay: Antiobesity activity in TBU8 high fat diet-induced obese C57/BL6 mouse assessed as serum cholesterol level at 30 mg/kg, po administered once daily for 14 days (reference value: 5.35+/-0.12 […]); assay type: functional, C57Bl/6
Mus musculus [17] = assay: Antiobesity activity in TBU8 high fat diet-induced obese C57/BL6 mouse assessed as serum triglyceride level at 30 mg/kg, po administered once daily for 14 days (reference value: 1.42+/-0.04 […]); assay type: functional, C57Bl/6
Mus musculus [18] = assay: Antiobesity activity in TBU8 high fat diet-induced obese C57/BL6 mouse assessed as serum HDL-cholesterol level at 30 mg/kg, po administered once daily for 14 days (Rvb=4.42+/-0.08 […]); assay type: functional, C57Bl/6
Mus musculus [19] = assay: Antiobesity activity in TBU8 high fat diet-induced obese C57/BL6 mouse assessed as serum LDL-cholesterol level at 30 mg/kg, po administered once daily for 14 days (Rvb=0.84+/-0.03 […]); assay type: functional, C57Bl/6
Mus musculus [20] = assay: Antiobesity activity in TBU8 high fat diet-induced obese C57/BL6 mouse assessed as body weight at 3 mg/kg, po administered once daily for 14 days (Rvb=41.90 g); assay type: functional, C57Bl/6
Mus musculus [21] = assay: Antiobesity activity in TBU8 high fat diet-induced obese C57/BL6 mouse assessed as serum glucose level at 3 mg/kg, po administered once daily for 14 days (reference value: 9.52+/-0.38 […]); assay type: functional, C57Bl/6
Mus musculus [22] = assay: Antiobesity activity in TBU8 high fat diet-induced obese C57/BL6 mouse assessed as serum cholesterol level at 3 mg/kg, po administered once daily for 14 days (reference value: 5.35+/-0.12 […]); assay type: functional, C57Bl/6
Mus musculus [23] = assay: Antiobesity activity in TBU8 high fat diet-induced obese C57/BL6 mouse assessed as serum triglyceride level at 3 mg/kg, po administered once daily for 14 days (reference value: 1.42+/-0.04 […]); assay type: functional, C57Bl/6
Mus musculus [24] = assay: Antiobesity activity in TBU8 high fat diet-induced obese C57/BL6 mouse assessed as serum HDL-cholesterol level at 3 mg/kg, po administered once daily for 14 days (Rvb=4.42+/-0.08 […]); assay type: functional, C57Bl/6
Mus musculus [25] = assay: Antiobesity activity in TBU8 high fat diet-induced obese C57/BL6 mouse assessed as serum LDL-cholesterol level at 3 mg/kg, po administered once daily for 14 days (Rvb=0.84+/-0.03 […]); assay type: functional, C57Bl/6

Cannabinoid receptor 1, sequence (P20272 whole entry): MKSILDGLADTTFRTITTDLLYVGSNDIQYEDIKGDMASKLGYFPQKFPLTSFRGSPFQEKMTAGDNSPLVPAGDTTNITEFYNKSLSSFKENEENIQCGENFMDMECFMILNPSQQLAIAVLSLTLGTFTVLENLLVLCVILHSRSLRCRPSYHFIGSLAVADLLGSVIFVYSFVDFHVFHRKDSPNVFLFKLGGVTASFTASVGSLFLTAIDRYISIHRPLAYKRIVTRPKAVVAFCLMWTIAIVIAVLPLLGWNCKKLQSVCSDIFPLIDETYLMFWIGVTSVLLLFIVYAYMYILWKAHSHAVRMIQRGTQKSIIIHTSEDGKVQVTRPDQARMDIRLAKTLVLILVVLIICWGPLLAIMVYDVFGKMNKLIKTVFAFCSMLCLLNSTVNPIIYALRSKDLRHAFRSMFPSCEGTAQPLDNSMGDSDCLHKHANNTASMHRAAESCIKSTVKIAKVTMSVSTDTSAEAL

SMILES: O=C(NN1CCCCC1)c1cc(-c2ccc(C3CC3)cc2)n(-c2ccc(Cl)cc2Cl)n1
Ki (Cannabinoid receptor 1): 0.016 µM

SMILES: Cc1c(C(=O)NN2CCCCC2)nn(-c2ccc(Br)cc2Cl)c1-c1ccc(C2CC2)cc1
Ki (Cannabinoid receptor 1): 0.003 µM
ED50 (Mus musculus [1]): 0.22 mg/kg
Activity (Mus musculus [2]): 54%
Activity (Mus musculus [3]): Dose-dependent effect
Activity (Mus musculus [4]): 9%
Activity (Mus musculus [5]): 19%
Activity (Mus musculus [6]): 26%
Activity (Mus musculus [7]): 16%

SMILES: Cc1c(C(=O)NN2CCCCC2)nn(-c2ccc(Cl)cc2Cl)c1-c1ccc(Cl)cc1 [RIMONABANT]
ED50 (Mus musculus [1]): 0.41 mg/kg
Activity (Mus musculus [2]): 50%
Activity (Mus musculus [3]): Dose-dependent effect
Activity (Mus musculus [4]): 9%
Activity (Mus musculus [5]): 15%
Activity (Mus musculus [6]): 24%
Activity (Mus musculus [7]): 0%
Activity (Mus musculus [8]): 35.6 g
Activity (Mus musculus [9]): 8.84 mM
Activity (Mus musculus [10]): 5.35 mM
Activity (Mus musculus [11]): 1.18 mM
Activity (Mus musculus [12]): 4.4 mM
Activity (Mus musculus [13]): 0.82 mM

SMILES: Cc1c(C(=O)NN2CCCCC2)nn(-c2ccc(Cl)cc2Cl)c1-c1ccc(C2CCC2)cc1.Cl
Ki (Cannabinoid receptor 1): 0.007 µM
ED50 (Mus musculus [1]): 4 mg/kg

SMILES: CCc1c(C(=O)NN2CCCC2)nn(-c2ccc(Cl)cc2Cl)c1-c1ccc(C2CC2)cc1
Ki (Cannabinoid receptor 1): 0.004 µM
ED50 (Mus musculus [1]): 0.84 mg/kg
Activity (Mus musculus [2]): 49%
Activity (Mus musculus [3]): Dose-dependent effect
Activity (Mus musculus [4]): 8%
Activity (Mus musculus [5]): 15%
Activity (Mus musculus [6]): 21%
Activity (Mus musculus [7]): 36%
Activity (Mus musculus [8]): 35.6 g
Activity (Mus musculus [9]): 8.79 mM
Activity (Mus musculus [10]): 4.56 mM
Activity (Mus musculus [11]): 1.3 mM
Activity (Mus musculus [12]): 3.9 mM
Activity (Mus musculus [13]): 0.68 mM

SMILES: Cc1c(C(=O)NN2CCCCC2)nn(-c2ccc(Cl)cc2Cl)c1-c1ccc(C2CC2)cc1
Ki (Cannabinoid receptor 1): 0.003 µM

SMILES: Cc1c(C(=O)NN2CCCCC2)nn(-c2ccccc2Cl)c1-c1ccc(C2CC2)cc1
Ki (Cannabinoid receptor 1): 0.004 µM

SMILES: CCNC1(C(N)=O)CCN(c2ncnc3c2nc(-c2ccccc2Cl)n3-c2ccc(Cl)cc2)CC1 [OTENABANT]
Activity (Mus musculus [14]): 36.6 g
Activity (Mus musculus [15]): 9.45 mM
Activity (Mus musculus [16]): 5.34 mM
Activity (Mus musculus [17]): 1.32 mM
Activity (Mus musculus [18]): 4.4 mM
Activity (Mus musculus [19]): 0.85 mM

SMILES: Cc1c(C(=O)NN2CCCCC2)nn(-c2ccc(Cl)cc2F)c1-c1ccc(C2CC2)cc1
Ki (Cannabinoid receptor 1): 0.014 µM

SMILES: Cc1c(C(=O)NN2CCCCC2)nn(-c2ccc(Cl)cc2Cl)c1-c1ccc(C2CCCC2)cc1
Ki (Cannabinoid receptor 1): 0.015 µM
ED50 (Mus musculus [1]): ≥ 3 mg/kg

SMILES: COc1c(C(=O)NN2CCCCC2)nn(-c2ccc(Cl)cc2Cl)c1-c1ccc(C2CC2)cc1
Ki (Cannabinoid receptor 1): 0.003 µM

SMILES: Cc1c(C(=O)NN2CCCCC2)nn(-c2ccc(Cl)cc2Cl)c1-c1ccc(C2CCCCC2)cc1
Ki (Cannabinoid receptor 1): 0.013 µM
ED50 (Mus musculus [1]): > 3 mg/kg

SMILES: CCc1c(C(=O)NN2CCCCC2)nn(-c2ccc(Cl)cc2Cl)c1-c1ccc(C2CC2)cc1
Ki (Cannabinoid receptor 1): 0.004 µM
ED50 (Mus musculus [1]): 0.84 mg/kg
Activity (Mus musculus [2]): 47%
Activity (Mus musculus [3]): Dose-dependent effect
Activity (Mus musculus [4]): 8%
Activity (Mus musculus [5]): 15%
Activity (Mus musculus [6]): 22%
Activity (Mus musculus [7]): 19%

SMILES: C[C@H](NC(=O)C(C)(C)Oc1ccc(C(F)(F)F)cn1)[C@@H](Cc1ccc(Cl)cc1)c1cccc(C#N)c1 [TARANABANT]
Activity (Mus musculus [20]): 33.7 g
Activity (Mus musculus [21]): 9.11 mM
Activity (Mus musculus [22]): 5.01 mM
Activity (Mus musculus [23]): 1.44 mM
Activity (Mus musculus [24]): 4.16 mM
Activity (Mus musculus [25]): 0.82 mM

Next, values leading:

Ki (Cannabinoid receptor 1): 0.19 µM
SMILES: Cc1c(C(=O)NN2CCCCC2)nn(-c2ccc(F)cc2)c1-c1ccc(C2CC2)cc1

Ki (Cannabinoid receptor 1): 0.008 µM
SMILES: Cc1c(C(=O)NN2CCCCC2)nn(-c2ccc(F)cc2Cl)c1-c1ccc(C2CC2)cc1

Ki (Cannabinoid receptor 1): 0.011 µM
SMILES: Cc1c(C(=O)NN2CCCCC2)nn(-c2ccccc2F)c1-c1ccc(C2CC2)cc1

Ki (Cannabinoid receptor 1): 0.034 µM
SMILES: Cc1c(C(=O)NN2CCCCC2)nn(-c2ccc(F)cc2F)c1-c1ccc(C2CC2)cc1

Ki (Cannabinoid receptor 1): 0.079 µM
SMILES: Cc1c(C(=O)NN2CCCCC2)nn(-c2ccc(Cl)cc2)c1-c1ccc(C2CC2)cc1

Ki (Cannabinoid receptor 1): 0.121 µM
SMILES: Cc1c(C(=O)NN2CCCC2)nn(-c2ccccc2)c1-c1ccc(C2CC2)cc1

Ki (Cannabinoid receptor 1): 0.066 µM
SMILES: Cc1c(C(=O)NN2CCCCC2)nn(-c2ccccc2)c1-c1ccc(C2CC2)cc1
